Tested on: Mycobacterium tuberculosis
Experiment: Antitubercular activity against Mycobacterium tuberculosis H37Rv by MABA assay
Assay type: functional
Settings: not given
Method in brief: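 Actives re-tested at lower concentrations against H37Rv (ATCC 27294) in BACTEC 12B medium by Microplate Alamar Blue Assay. MIC taken as lowest concentration giving […] fluorescence reduction versus controls; rifampin reference.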
`O=C(CSc1nnc(Cc2csc(NC(=O)CCl)n2)n1NC(=O)c1ccc(Cl)cc1)N/N=C/c1ccccc1` showed an MIC of 3.13 µM. Work on `CC(=O)Nc1nc(Cc2nnc(SCC#N)n2NC(=O)c2ccc(Cl)cc2)cs1` yielded an MIC of 3.13 µM. For `Nn1c(S)nnc1Cc1csc(NC(=O)c2ccccc2)n1`, the MIC was 6.25 µM. Work on `CC(=O)Nc1nc(Cc2nnc(SCC(=O)NN)n2NC(=O)c2ccc(Cl)cc2)cs1` yielded an MIC of 6.25 µM. `N#CCSc1nnc(Cc2csc(NCCC(=O)O)n2)n1NC(=O)c1ccc(Cl)cc1` gave an MIC of 3.13 µM. In the case of `NNC(=O)CSc1nnc(Cc2csc(NC(=O)CCl)n2)n1NC(=O)c1ccc(Cl)cc1`, the MIC is reported as 6.25 µM. With `N#CCSc1nnc(Cc2csc(NCCC(=O)O)n2)n1NC(=O)c1cccc([N+](=O)[O-])c1` the MIC was < 6.25 µg/mL. With `CC(=O)Nc1nc(Cc2nnc(S)n2N)cs1` the MIC was < 6.25 µg/mL. With `O=C(Nc1nc(Cc2nnc(S)n2NC(=O)c2cccc([N+](=O)[O-])c2)cs1)c1ccccc1` the MIC was 6.25 µM. Molecule `CC(=O)Nc1nc(Cc2nnc(S)n2NC(=O)c2cccc([N+](=O)[O-])c2)cs1` has an MIC of 6.25 µM.

Tested on: Mycobacterium tuberculosis
Experiment: Antitubercular activity against Mycobacterium tuberculosis H37Rv at 6.25 ug/mL by MABA assay
Assay type: functional
Settings: read-out: GI
Method in brief: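 Primary screen against M. tuberculosis H37Rv (ATCC 27294) in BACTEC 12B medium by broth microdilution Microplate Alamar Blue Assay; fluorescent compounds run instead in BACTEC 460 radiometric system. Compounds above 95% inhibition counted active.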
With `O=C(CSc1nnc(Cc2csc(NC(=O)CCl)n2)n1NC(=O)c1ccc(Cl)cc1)N/N=C/c1ccccc1` the inhibition of growth at 6.25 µg/mL was 96%. Work on `CC(=O)Nc1nc(Cc2nnc(SCC#N)n2NC(=O)c2ccc(Cl)cc2)cs1` yielded an inhibition of growth at 6.25 µg/mL of 96%. Work on `Nn1c(S)nnc1Cc1csc(NC(=O)c2ccccc2)n1` yielded an inhibition of growth at 6.25 µg/mL of 96%. `CC(=O)Nc1nc(Cc2nnc(SCC(=O)NN)n2NC(=O)c2ccc(Cl)cc2)cs1` showed an inhibition of growth at 6.25 µg/mL of 96%. Work on `N#CCSc1nnc(Cc2csc(NCCC(=O)O)n2)n1NC(=O)c1ccc(Cl)cc1` yielded an inhibition of growth at 6.25 µg/mL of 100%. In the case of `NNC(=O)CSc1nnc(Cc2csc(NC(=O)CCl)n2)n1NC(=O)c1ccc(Cl)cc1`, the inhibition of growth at 6.25 µg/mL is reported as 96%. `N#CCSc1nnc(Cc2csc(NCCC(=O)O)n2)n1NC(=O)c1cccc([N+](=O)[O-])c1` gave an inhibition of growth at 6.25 µg/mL of 96%. Work on `CC(=O)Nc1nc(Cc2nnc(S)n2N)cs1` yielded an inhibition of growth at 6.25 µg/mL of 96%. `O=C(Nc1nc(Cc2nnc(S)n2NC(=O)c2cccc([N+](=O)[O-])c2)cs1)c1ccccc1` showed an inhibition of growth at 6.25 µg/mL of 96%. `CC(=O)Nc1nc(Cc2nnc(S)n2NC(=O)c2cccc([N+](=O)[O-])c2)cs1` gave an inhibition of growth at 6.25 µg/mL of 100%.

Tested on: Staphylococcus aureus
Experiment: Antibacterial activity against Staphylococcus aureus at 50 to 100 uM after 24 hrs by well diffusion method
Assay type: functional
Settings: not given
Method in brief: (§1)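 Nutrient agar plates with 10 mm wells cut by cork borer; 24-h subcultured bacteria swabbed on. Compounds dissolved in chloroform, 50 to 100 μM added to wells, gentamycin as standard. Incubated 24 h at 24–28 °C; inhibition zone diameter measured and converted to percent inhibition.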
Molecule `O=C(CSc1nnc(Cc2csc(NC(=O)CCl)n2)n1NC(=O)c1ccc(Cl)cc1)N/N=C/c1ccccc1` has an inhibition zone of 24 mm. In the case of `CC(=O)Nc1nc(Cc2nnc(SCC#N)n2NC(=O)c2ccc(Cl)cc2)cs1`, the inhibition zone is reported as 28 mm. `Nn1c(S)nnc1Cc1csc(NC(=O)c2ccccc2)n1` showed an inhibition zone of 22 mm. Molecule `CC(=O)Nc1nc(Cc2nnc(SCC(=O)NN)n2NC(=O)c2ccc(Cl)cc2)cs1` has an inhibition zone of 16 mm. `N#CCSc1nnc(Cc2csc(NCCC(=O)O)n2)n1NC(=O)c1ccc(Cl)cc1` showed an inhibition zone of 30 mm. Molecule `NNC(=O)CSc1nnc(Cc2csc(NC(=O)CCl)n2)n1NC(=O)c1ccc(Cl)cc1` has an inhibition zone of 16 mm. Molecule `N#CCSc1nnc(Cc2csc(NCCC(=O)O)n2)n1NC(=O)c1cccc([N+](=O)[O-])c1` has an inhibition zone of 25 mm. `CC(=O)Nc1nc(Cc2nnc(S)n2N)cs1` showed an inhibition zone of 28 mm. For `O=C(Nc1nc(Cc2nnc(S)n2NC(=O)c2cccc([N+](=O)[O-])c2)cs1)c1ccccc1`, the inhibition zone was 11 mm. `CC(=O)Nc1nc(Cc2nnc(S)n2NC(=O)c2cccc([N+](=O)[O-])c2)cs1` showed an inhibition zone of 16 mm.

Tested on: Escherichia coli
Experiment: Antibacterial activity against Escherichia coli at 50 to 100 uM after 24 hrs by well diffusion method
Assay type: functional
Settings: not given
Method in brief: as §1
In the case of `O=C(CSc1nnc(Cc2csc(NC(=O)CCl)n2)n1NC(=O)c1ccc(Cl)cc1)N/N=C/c1ccccc1`, the inhibition zone is reported as 19 mm. For `CC(=O)Nc1nc(Cc2nnc(SCC#N)n2NC(=O)c2ccc(Cl)cc2)cs1`, the inhibition zone was 23 mm. For `Nn1c(S)nnc1Cc1csc(NC(=O)c2ccccc2)n1`, the inhibition zone was 18 mm. `CC(=O)Nc1nc(Cc2nnc(SCC(=O)NN)n2NC(=O)c2ccc(Cl)cc2)cs1` showed an inhibition zone of 12 mm. In the case of `N#CCSc1nnc(Cc2csc(NCCC(=O)O)n2)n1NC(=O)c1ccc(Cl)cc1`, the inhibition zone is reported as 21 mm. `NNC(=O)CSc1nnc(Cc2csc(NC(=O)CCl)n2)n1NC(=O)c1ccc(Cl)cc1` showed an inhibition zone of 12 mm. With `N#CCSc1nnc(Cc2csc(NCCC(=O)O)n2)n1NC(=O)c1cccc([N+](=O)[O-])c1` the inhibition zone was 24 mm. `CC(=O)Nc1nc(Cc2nnc(S)n2N)cs1` showed an inhibition zone of 22 mm. Molecule `O=C(Nc1nc(Cc2nnc(S)n2NC(=O)c2cccc([N+](=O)[O-])c2)cs1)c1ccccc1` has an inhibition zone of 16 mm. `CC(=O)Nc1nc(Cc2nnc(S)n2NC(=O)c2cccc([N+](=O)[O-])c2)cs1` showed an inhibition zone of 12 mm.

Tested on: Pseudomonas aeruginosa
Experiment: Antibacterial activity against Pseudomonas aeruginosa at 50 to 100 uM after 24 hrs by well diffusion method
Assay type: functional
Settings: not given
Method in brief: as §1
For `O=C(CSc1nnc(Cc2csc(NC(=O)CCl)n2)n1NC(=O)c1ccc(Cl)cc1)N/N=C/c1ccccc1`, the inhibition zone was 19 mm. Molecule `CC(=O)Nc1nc(Cc2nnc(SCC#N)n2NC(=O)c2ccc(Cl)cc2)cs1` has an inhibition zone of 20 mm. Molecule `Nn1c(S)nnc1Cc1csc(NC(=O)c2ccccc2)n1` has an inhibition zone of 20 mm. With `CC(=O)Nc1nc(Cc2nnc(SCC(=O)NN)n2NC(=O)c2ccc(Cl)cc2)cs1` the inhibition zone was 16 mm. For `N#CCSc1nnc(Cc2csc(NCCC(=O)O)n2)n1NC(=O)c1ccc(Cl)cc1`, the inhibition zone was 29 mm. `NNC(=O)CSc1nnc(Cc2csc(NC(=O)CCl)n2)n1NC(=O)c1ccc(Cl)cc1` showed an inhibition zone of 18 mm. With `N#CCSc1nnc(Cc2csc(NCCC(=O)O)n2)n1NC(=O)c1cccc([N+](=O)[O-])c1` the inhibition zone was 23 mm. Work on `CC(=O)Nc1nc(Cc2nnc(S)n2N)cs1` yielded an inhibition zone of 27 mm. For `O=C(Nc1nc(Cc2nnc(S)n2NC(=O)c2cccc([N+](=O)[O-])c2)cs1)c1ccccc1`, the inhibition zone was 24 mm. Work on `CC(=O)Nc1nc(Cc2nnc(S)n2NC(=O)c2cccc([N+](=O)[O-])c2)cs1` yielded an inhibition zone of 16 mm.

Tested on: Salmonella typhi
Experiment: Antibacterial activity against Salmonella typhi at 50 to 100 uM after 24 hrs by well diffusion method
Assay type: functional, Salmonella enterica subsp. enterica serovar Typhi
Set-up: unit not given here
Settings: not given
Method in brief: as §1
Molecule `O=C(CSc1nnc(Cc2csc(NC(=O)CCl)n2)n1NC(=O)c1ccc(Cl)cc1)N/N=C/c1ccccc1` has an Inhibition of 17. `CC(=O)Nc1nc(Cc2nnc(SCC#N)n2NC(=O)c2ccc(Cl)cc2)cs1` showed an Inhibition of 24. With `Nn1c(S)nnc1Cc1csc(NC(=O)c2ccccc2)n1` the Inhibition was 14. For `CC(=O)Nc1nc(Cc2nnc(SCC(=O)NN)n2NC(=O)c2ccc(Cl)cc2)cs1`, the Inhibition was 14. Work on `N#CCSc1nnc(Cc2csc(NCCC(=O)O)n2)n1NC(=O)c1ccc(Cl)cc1` yielded an Inhibition of 25. `NNC(=O)CSc1nnc(Cc2csc(NC(=O)CCl)n2)n1NC(=O)c1ccc(Cl)cc1` gave an Inhibition of 12. Work on `N#CCSc1nnc(Cc2csc(NCCC(=O)O)n2)n1NC(=O)c1cccc([N+](=O)[O-])c1` yielded an Inhibition of 24. With `CC(=O)Nc1nc(Cc2nnc(S)n2N)cs1` the Inhibition was 24. Work on `O=C(Nc1nc(Cc2nnc(S)n2NC(=O)c2cccc([N+](=O)[O-])c2)cs1)c1ccccc1` yielded an Inhibition of 12. Work on `CC(=O)Nc1nc(Cc2nnc(S)n2NC(=O)c2cccc([N+](=O)[O-])c2)cs1` yielded an Inhibition of 12.

Tested on: not listed separately
Experiment: Cytotoxicity against Vero-C1008 cells at 6.25 to 50 ug/mL by neutral red uptake assay
Assay type: cell-based
Settings: chlorocebus sabaeus
Method in brief: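 Vero-C-1008 cells exposed to 6.25 to 50 μg/mL compound; viability read by neutral red uptake.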
For `O=C(CSc1nnc(Cc2csc(NC(=O)CCl)n2)n1NC(=O)c1ccc(Cl)cc1)N/N=C/c1ccccc1`, the Activity was “Non-toxic”. With `CC(=O)Nc1nc(Cc2nnc(SCC#N)n2NC(=O)c2ccc(Cl)cc2)cs1` the Activity was “Non-toxic”. In the case of `Nn1c(S)nnc1Cc1csc(NC(=O)c2ccccc2)n1`, the Activity is reported as “Non-toxic”. In the case of `CC(=O)Nc1nc(Cc2nnc(SCC(=O)NN)n2NC(=O)c2ccc(Cl)cc2)cs1`, the Activity is reported as “Non-toxic”. In the case of `N#CCSc1nnc(Cc2csc(NCCC(=O)O)n2)n1NC(=O)c1ccc(Cl)cc1`, the Activity is reported as “Non-toxic”. With `NNC(=O)CSc1nnc(Cc2csc(NC(=O)CCl)n2)n1NC(=O)c1ccc(Cl)cc1` the Activity was “Non-toxic”. With `N#CCSc1nnc(Cc2csc(NCCC(=O)O)n2)n1NC(=O)c1cccc([N+](=O)[O-])c1` the Activity was “Non-toxic”. For `CC(=O)Nc1nc(Cc2nnc(S)n2N)cs1`, the Activity was “Non-toxic”. With `O=C(Nc1nc(Cc2nnc(S)n2NC(=O)c2cccc([N+](=O)[O-])c2)cs1)c1ccccc1` the Activity was “Non-toxic”. For `CC(=O)Nc1nc(Cc2nnc(S)n2NC(=O)c2cccc([N+](=O)[O-])c2)cs1`, the Activity was “Non-toxic”.

From ChEMBL document CHEMBL1148007, “Synthesis of new S-derivatives of clubbed triazolyl thiazole as anti-Mycobacterium tuberculosis agents” (Bioorg Med Chem, 2007)
